# High-throughput results from PubChem BioAssay.
# Most compounds without a hit are left out; they make up all but 2.1% or so of the library.
# EBI2 block = blocks human EBI2 receptor beta-arrestin signaling; actives 0.81% (n = 360,000); EBI2 beta-arrestin recruitment, luminescence, 7a,25-OHC stimulated; inhibition, % at 5 µM; AID 651636; in the data active means inhibition above about 38%;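 further: enzyme fragment complementation signal reports receptor beta-arrestin coupling in cells; 0% = agonist plus DMSO wells and 100% = wells without agonist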
# HTR2A ag = activates the mouse 5-HT2A serotonin receptor; P35363; activation, % at 7.6 µM; actives 0.66% (n = 360,000); CHO-K1 mHTR2A beta-arrestin complementation, luminescence; percent of 30 µM serotonin response;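 active means activation above a run cutoff, the mean activation of all tested compounds plus 3 SD, cut at about 14% in these data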;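 further: 0% = plate median of compound wells and 100% = 30 µM serotonin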
# CCR6 antag = antagonists of human CCR6 receptor; CHO-K1 CCR6 PathHunter beta-arrestin, luminescence, CCL20-stimulated; inhibition, % at 20 µM; P51684; AID 493098; actives 0.49% (n = 340,000);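 active means compounds whose inhibition of the agonist-driven luminescence signal at 20 µM reaches about 50%, limit read from the data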;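 further: cells stimulated with CCL20 at 14 nM final; plate controls were DMSO with CCL20 for no effect and DMSO without agonist for full effect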
# APJ antagonist = APJ receptor antagonism; CHO-K1 APJ beta-arrestin complementation, luminescence; P35414; actives 0.32% (n = 330,000); inhibition, % at 20 µM; AID 2521;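 active means inhibition above about 40% at 20 µM, limit read from the data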;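 further: cells challenged with 10 nM apelin-13 agonist together with compound; plate controls were apelin-13 plus DMSO wells for no effect and DMSO wells lacking apelin-13 for full effect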
# Target sequence (P35414 whole entry, looked up): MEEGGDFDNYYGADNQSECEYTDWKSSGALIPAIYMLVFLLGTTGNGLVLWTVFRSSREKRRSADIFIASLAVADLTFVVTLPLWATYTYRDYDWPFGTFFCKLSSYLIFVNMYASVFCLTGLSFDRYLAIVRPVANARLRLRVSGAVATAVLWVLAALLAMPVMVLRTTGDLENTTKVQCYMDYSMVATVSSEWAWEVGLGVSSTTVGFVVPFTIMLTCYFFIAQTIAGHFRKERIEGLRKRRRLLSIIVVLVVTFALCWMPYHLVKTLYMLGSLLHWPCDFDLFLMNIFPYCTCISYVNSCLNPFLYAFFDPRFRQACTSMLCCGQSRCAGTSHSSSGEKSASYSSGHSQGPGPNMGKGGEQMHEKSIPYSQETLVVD
# CXCR6 inh = CXCR6 (human) receptor inhibition; CHO-K1 PathHunter CXCR6 beta-arrestin, luminescence; inhibition, % at 20 µM; actives 0.36% (n = 360,000); AID 602244; in the data active means inhibition above about 34%, passing the limit was not always enough;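 further: antagonist mode with CXCL16 agonist at 10 nM final; 0% = 10 nM CXCL16 with DMSO and 100% = unstimulated wells without agonist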
# APJ ag = APJ receptor agonism. P35414. CHO-K1 APJ PathHunter beta-arrestin, luminescence; 0% DMSO wells, 100% apelin. activation, % at 20 µM. actives 0.11% (n = 330,000);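 active means activation more than six SD over the plate average, tested at 20 µM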;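 further: 0% = DMSO alone and 100% = apelin-13 at 10 nM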
#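 Incubation: overnight seeding, 90 min compound at 25 °C, 1 h detection; test system: PathHunter CHO-K1 APJ (AGTRL-1) beta-arrestin reporter cells; amount: 1000 cells/well; doses: one dose, 20 µM compound, 1% DMSO; measured by: beta-gal luminescence; measure: agonist-driven arrestin binding to APJ; benchmarks: negative DMSO alone, positive Apelin-13 at 10 nM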
# OPRM1 ag = OPRM1 agonism in mouse HTR2A counterscreen; shares compounds with HTR2A ag; U2OS OPRM1 beta-arrestin PathHunter, luminescence; DMSO 0%, DAMGO 9.3 µM 100%; activation, % at 9.3 µM; actives 5.3% (n = 2,300); AID 624380;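 active means mean activation above the mean of DMSO-only wells plus 3 SD, cut at about 0.5% in these data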
# HTR2A ag conf = mouse HTR2A agonism confirmed; shares compounds with HTR2A ag; CHO-K1 PathHunter beta-arrestin recruitment, luminescence; DMSO 0%, 30 µM serotonin 100%; actives 19% (n = 2,300); activation, % at 7.6 µM;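 active means mean activation across triplicates above the hit threshold derived in the original primary screen, cut at about 15% in these data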
# * marks the source's active call; other numbers are inactive results; nt = no result shown.
SMILES,EBI2 block,HTR2A ag,CCR6 antag,APJ antagonist,CXCR6 inh,APJ ag,OPRM1 ag,HTR2A ag conf
O=C(NCc1ccccn1)C1CC(=O)N(C2CCCC2)C1 (stereo unspecified),-8.0,19.8*,5.5,8.9,-3.6,-3.5,-0.7,-4.2
CN1CCN(c2nc(-c3ccccc3)ncc2S(=O)(=O)c2ccccc2)CC1,2.7,37.6*,13.7,8.0,-5.7,-0.2,0.3,29.1*
COc1cccc(C(=O)Nc2ccc3c(c2)C(=O)N(CC2CCCO2)C3=O)c1 (stereo unspecified),13.6,9.4,11.4,-26.0,-8.3,7.0,nt,nt
Cc1ccc(NCC(=O)c2ccc([N+](=O)[O-])cc2)cc1,15.4,-1.8,-3.9,-12.8,-2.9,8.8,nt,nt
Cc1oc2c(c1C(=O)O)C(=O)c1ccccc1C2=O,-19.5,3.2,-20.5,-170.1,-18.2,0.6,nt,nt
COc1ccc(N2C(=O)CSC2c2ccccc2)cc1 (stereo unspecified),3.2,-1.3,7.0,16.0,-10.2,-3.6,nt,nt
O=C(OCCCOC(=O)c1cc[n+]([O-])cc1)c1cc[n+]([O-])cc1,-8.4,11.1,8.1,-9.5,-2.5,5.7,nt,nt
COc1cc(OC)c(NC(=O)C2CCCO2)cc1Cl (stereo unspecified),-4.9,16.2*,9.4,-19.5,-7.5,-1.9,-0.6,-2.3
COc1nc(N)nc(NC(=O)c2cccs2)c1N=O,-6.1,-0.3,-4.0,-16.5,-21.4,4.8,nt,nt
Cc1cc(C)nc(SCC(=O)Nc2ccc(S(=O)(=O)Nc3ncccn3)cc2)n1,-15.4,19.1*,8.3,-12.3,0.4,-1.3,-0.7,-3.5
O=C(CN1CCN(Cc2ccccc2F)C1=O)NCCc1ccc(Cl)cc1,5.7,16.3*,16.5,-2.3,-0.7,-0.6,-0.5,-7.0
O=c1c(CN2CCN(c3cccc(Cl)c3)CC2)coc2c(Cl)cc(Cl)cc12,2.4,16.4*,19.6,4.8,8.9,-5.2,-0.5,3.7
CCc1nnc(NS(=O)(=O)c2ccc(NC(=O)CCC(=O)O)cc2)s1,-10.7,15.2*,8.6,-18.5,8.4,1.6,-0.6,-4.1
CN(Cc1ccco1)S(=O)(=O)c1nnc(NC(=O)c2ccccc2Cl)s1,-1.6,18.3*,11.8,12.5,-11.5,0.3,-0.7,-3.8
CCC(Oc1ccc(C)cc1)C(=O)Nc1ccc(S(=O)(=O)Nc2cc(C)on2)cc1 (stereo unspecified),3.5,3.5,10.6,19.5,-2.0,-3.5,nt,nt
CCCCCc1cc(=O)oc2c(C(CCN3CCN(c4ccccc4)CC3)c3ccc4c(c3)OCO4)c(OC)cc(OC)c12 (stereo unspecified),22.0,21.8*,12.7,-9.5,13.1,1.5,-0.8,49.1*
Cn1nnnc1N=N/C(=N/Nc1ccccc1)c1ccccc1,-3.7,16.2*,86.9*,36.9,44.4*,-7.2,-0.4,-4.0
CCCC(=O)N1CCN(c2nc3ccccc3s2)CC1,1.6,3.1,4.7,-38.2,2.5,3.0,nt,nt
CCOc1ccc(NC(=O)CN2CCN(CC(=O)Nc3cccc(F)c3)CC2)cc1,-0.2,-3.0,15.8,7.9,0.3,3.5,nt,nt
O=C(Nc1ccc(Cl)cc1)c1ccco1,-1.1,14.6*,-8.3,10.1,7.6,-1.0,-0.3,-2.9
CN1CCc2c(sc(/N=C/c3cc(C(C)(C)C)ccc3O)c2C#N)C1,7.9,17.2*,5.7,23.8,-2.1,-2.8,-0.7,61.9*
Cc1ccc(NC(=O)c2ccc(OC(=O)c3ccco3)cc2)cc1,-11.3,17.9*,-15.9,-11.9,-14.2,0.6,0.0,1.7
COc1cc(/C=N/NS(=O)(=O)c2ccc3ccccc3c2)ccc1OCCN1CCOCC1,-24.6,1.1,11.0,-0.4,-0.7,-1.0,nt,nt
O=C(CC1C(=O)NCCN1Cc1ccc(Cl)c(F)c1)NC1CCC1 (stereo unspecified),-12.2,-1.6,15.6,-1.2,-9.6,2.3,nt,nt
